# Measurements: ChEMBL document CHEMBL5058577, “EUbOPEN Chemogenomics Library 2 (Multiplex)” (2022)
# Test system: U2OS
# Assay: Multiplex assay against U2OS
# Type: toxicity, cell-based
# Details: human
# Summary of the method: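 Live cells were stained at seeding with Hoechst33342, BioTracker Green Microtubule Cytoskeleton Dye, MitoTracker Red and Annexin V Alexa Fluor 680, then imaged on a CQ1 microscope at 37°C and 5% CO2 after compound addition. CellPathfinder machine-learning gating split cells into Hoechst high-intensity objects or normal cells. Normal cells were split into healthy, pyknosed or fragmented nuclei, and pyknosed cells into mitotic or apoptotic. Tubulin, mitochondrial-mass and membrane-permeability phenotypes are per cents of healthy-nucleus cells.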
# [1] = 12 h, 1 µM, compound concentration 1 uM, replicate 1
# [2] = 12 h, 1 µM, compound concentration 1 uM, replicate 2
# [3] = 12 h, 10 µM, compound concentration 10 uM, replicate 1
# [4] = 12 h, 10 µM, compound concentration 10 uM, replicate 2
# [5] = 24 h, 1 µM, compound concentration 1 uM, replicate 1
# [6] = 24 h, 1 µM, compound concentration 1 uM, replicate 2
# [7] = 24 h, 10 µM, compound concentration 10 uM, replicate 1
# [8] = 24 h, 10 µM, compound concentration 10 uM, replicate 2
# [9] = 48 h, 1 µM, compound concentration 1 uM, replicate 1
# [10] = 48 h, 1 µM, compound concentration 1 uM, replicate 2
# [11] = 48 h, 10 µM, compound concentration 10 uM, replicate 1
# [12] = 48 h, 10 µM, compound concentration 10 uM, replicate 2
smiles,measurement,setting,value
CN1CCN2c3ncccc3Cc3ccccc3C2C1 (stereo not drawn) [MIRTAZAPINE],Population Apoptotic (%),[1],82%
same,Population Fragmented Nuclei (%),[1],21%
same,Population Healthy Nuclei (%),[1],67%
same,Population Hoechst High Intensity Objects (%),[1],1%
same,Population Membrane Permeable-Phenotype (%),[1],3%
same,Population Mitochondria Different-Phenotype (%),[1],1%
same,Population Mitotic Cells (%),[1],17%
same,Population Normal (%),[1],99%
same,Population Pyknosed Nuclei (%),[1],11%
same,Population Tubulin-Different-Phenotype (%),[1],2%
same,Total Cell Count,[1],301
same,Population Apoptotic (%),[2],100%
same,Population Healthy Nuclei (%),[2],72%
same,Population Membrane Permeable-Phenotype (%),[2],5%
same,Population Mitochondria Different-Phenotype (%),[2],6%
same,Population Mitotic Cells (%),[2],0%
same,Population Normal (%),[2],98%
same,Population Pyknosed Nuclei (%),[2],6%
same,Population Tubulin-Different-Phenotype (%),[2],3%
same,Total Cell Count,[2],81
same,Population Apoptotic (%),[3],73%
same,Population Fragmented Nuclei (%),[3],19%
same,Population Healthy Nuclei (%),[3],71%
same,Population Hoechst High Intensity Objects (%),[3],3%
same,Population Membrane Permeable-Phenotype (%),[3],6%
same,Population Mitochondria Different-Phenotype (%),[3],5%
same,Population Mitotic Cells (%),[3],26%
same,Population Normal (%),[3],96%
same,Population Pyknosed Nuclei (%),[3],8%
same,Population Tubulin-Different-Phenotype (%),[3],6%
same,Total Cell Count,[3],266
same,Population Apoptotic (%),[4],66%
same,Population Fragmented Nuclei (%),[4],13%
same,Population Healthy Nuclei (%),[4],82%
same,Population Membrane Permeable-Phenotype (%),[4],3%
same,Population Mitochondria Different-Phenotype (%),[4],4%
same,Population Mitotic Cells (%),[4],33%
same,Population Pyknosed Nuclei (%),[4],3%
same,Population Tubulin-Different-Phenotype (%),[4],0%
same,Total Cell Count,[4],83
same,Population Apoptotic (%),[5],85%
same,Population Fragmented Nuclei (%),[5],15%
same,Population Healthy Nuclei (%),[5],76%
same,Population Hoechst High Intensity Objects (%),[5],2%
same,Population Membrane Permeable-Phenotype (%),[5],5%
same,Population Mitochondria Different-Phenotype (%),[5],3%
same,Population Mitotic Cells (%),[5],14%
same,Population Normal (%),[5],97%
same,Population Pyknosed Nuclei (%),[5],8%
same,Population Tubulin-Different-Phenotype (%),[5],2%
same,Total Cell Count,[5],340
same,Population Apoptotic (%),[6],100%
same,Population Fragmented Nuclei (%),[6],26%
same,Population Healthy Nuclei (%),[6],63%
same,Population Hoechst High Intensity Objects (%),[6],3%
same,Population Membrane Permeable-Phenotype (%),[6],3%
same,Population Mitotic Cells (%),[6],0%
same,Population Normal (%),[6],96%
same,Population Pyknosed Nuclei (%),[6],10%
same,Population Tubulin-Different-Phenotype (%),[6],4%
same,Total Cell Count,[6],99
same,Population Apoptotic (%),[7],89%
same,Population Fragmented Nuclei (%),[7],18%
same,Population Healthy Nuclei (%),[7],71%
same,Population Hoechst High Intensity Objects (%),[7],2%
same,Population Membrane Permeable-Phenotype (%),[7],4%
same,Population Mitochondria Different-Phenotype (%),[7],2%
same,Population Mitotic Cells (%),[7],10%
same,Population Normal (%),[7],97%
same,Population Pyknosed Nuclei (%),[7],9%
same,Population Tubulin-Different-Phenotype (%),[7],0%
same,Total Cell Count,[7],314
same,Population Apoptotic (%),[8],83%
same,Population Fragmented Nuclei (%),[8],9%
same,Population Healthy Nuclei (%),[8],85%
same,Population Hoechst High Intensity Objects (%),[8],0%
same,Population Membrane Permeable-Phenotype (%),[8],5%
same,Population Mitotic Cells (%),[8],16%
same,Population Normal (%),[8],99%
same,Population Pyknosed Nuclei (%),[8],5%
same,Population Tubulin-Different-Phenotype (%),[8],5%
same,Total Cell Count,[8],108
same,Population Apoptotic (%),[9],83%
same,Population Fragmented Nuclei (%),[9],12%
same,Population Healthy Nuclei (%),[9],76%
same,Population Hoechst High Intensity Objects (%),[9],2%
same,Population Membrane Permeable-Phenotype (%),[9],4%
same,Population Mitochondria Different-Phenotype (%),[9],2%
same,Population Mitotic Cells (%),[9],16%
same,Population Normal (%),[9],97%
same,Population Pyknosed Nuclei (%),[9],10%
same,Population Tubulin-Different-Phenotype (%),[9],3%
same,Total Cell Count,[9],479
same,Population Apoptotic (%),[10],92%
same,Population Fragmented Nuclei (%),[10],20%
same,Population Healthy Nuclei (%),[10],68%
same,Population Hoechst High Intensity Objects (%),[10],4%
same,Population Membrane Permeable-Phenotype (%),[10],8%
same,Population Mitochondria Different-Phenotype (%),[10],4%
same,Population Mitotic Cells (%),[10],7%
same,Population Normal (%),[10],95%
same,Population Pyknosed Nuclei (%),[10],11%
same,Population Tubulin-Different-Phenotype (%),[10],1%
same,Total Cell Count,[10],132
same,Population Apoptotic (%),[11],95%
same,Population Fragmented Nuclei (%),[11],15%
same,Population Healthy Nuclei (%),[11],75%
same,Population Hoechst High Intensity Objects (%),[11],2%
same,Population Membrane Permeable-Phenotype (%),[11],7%
same,Population Mitochondria Different-Phenotype (%),[11],4%
same,Population Mitotic Cells (%),[11],5%
same,Population Normal (%),[11],97%
same,Population Pyknosed Nuclei (%),[11],9%
same,Population Tubulin-Different-Phenotype (%),[11],5%
same,Total Cell Count,[11],435
same,Population Apoptotic (%),[12],100%
same,Population Fragmented Nuclei (%),[12],12%
same,Population Healthy Nuclei (%),[12],78%
same,Population Membrane Permeable-Phenotype (%),[12],3%
same,Population Mitochondria Different-Phenotype (%),[12],3%
same,Population Mitotic Cells (%),[12],0%
same,Population Tubulin-Different-Phenotype (%),[12],3%
same,Total Cell Count,[12],170
